Source: PubChem BioAssay (several laboratories)
pCIP destab – p/CIP-EGFP fusion destabilizers, primary screen, fluorescence, F442A cells; AID 1984, 2009; actives 0.01% (n = 290,000); Q05BA5; 16 h; decrease of EGFP signal, % at 10 µM;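 active = EGFP signal decrease of at least 30% at 10 µM or well 3 SD below plate mean, unless failing retest; inactive = the rest, including hits failing retest or dose response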
FXN GAA850 act – FXN promoter activators, primary screen, cell-based, luciferase luminescence, HEK293 lucGAA850. HEK293 lucGAA850 FXN promoter luciferase reporter, 24 h; percent of 10 µM SAHA response. activation, % at 6 µM. actives 0.56% (n = 360,000). AID 540364, 2011;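 active = activation above the average of all compounds screened plus 3 SD, cutoff fixed separately per campaign, cut at about 7.5% in these data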;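 note: 0% = DMSO wells and 100% = 10 µM SAHA wells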
Lipid droplet – inhibitors of hepatocyte lipid droplet formation, primary screen, imaging, high-throughput imaging, BODIPY stain. AML12 mouse hepatocytes, oleate lipid droplets. inhibition, % at 6.5 µM. actives 0.4% (n = 240,000);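 active = lipid droplet intensity inhibited by at least 50%, with more than 500 cells counted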
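material = mouse AML12 hepatocyte cell line, fixed after treatment | also added = 100 µM oleic acid challenge | doses = compound at 6.5 µM only | schedule = overnight exposure | technique = Image-based BODIPY and DAPI two-channel analysis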
proCasp3 act – activators of human procaspase-3 D3A mutant, primary screen, biochemical, absorbance, PC-3 D3A mutant, single concentration | Caspase-3 (Homo sapiens), P42574 | recombinant procaspase-3 D3A, Ac-DEVD-pNA absorbance 405 nm | activation, % at 8.5 µM | actives 0.11% (n = 330,000) | AID 463141, 2010;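 active = activation above the mean of all tested compounds plus 3 SD, cut at about 21% in these data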;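 note: 0% = DMSO alone and 100% = DMSO wells spiked with extra 5 µM PC-3 D3A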
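System: Procaspase-3 D3A mutant. Medium: Zinc-free 300 mM NaCl, 50 mM HEPES, 0.01% Triton X-100. Schedule: 1 h preincubation plus 2 h reaction at 25 °C. Measured by: 405 nm absorbance of p-nitroaniline, reads at 0 and 120 min. Read-out: percent activation relative to control range.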
proCasp7 act – procaspase-7 activators, primary screen, counter-screen for procaspase-3 activator project, biochemical, absorbance, HTS, human; Caspase-7 (Homo sapiens), P55210; recombinant procaspase-7, Ac-DEVD-pNA absorbance 405 nm; D23A/D198A/D206A triple mutant, cannot self-cleave; scale: DMSO 0, 5 µM enzyme 100; activation, % at 8.5 µM; actives 0.093% (n = 330,000);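 active = percent activation above the screen-wide mean plus 3 SD, cut at about 25% in these data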
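buffer or medium = Zinc-free HEPES/NaCl buffer, pH 7.4 | material = Procaspase-7 triple mutant (PC-7 D3A) | input = 2 µM procaspase-7 mutant as dispensed | signal = Epi-absorbance of released pNA at 405 nm, two timepoints | timing = 1 h preincubation, 2 h reaction | replicates = singlicate compound testing | evaluation = % activation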
Rce1 inhib – yeast Rce1p protease inhibitors, primary screen, biochemical, fluorescence, cell-free homogeneous; CAAX prenyl protease 2 (Saccharomyces cerevisiae (strain ATCC 204508 / S288c)), Q03530; yeast membranes, quenched prenylated peptide cleavage fluorescence; calls only; actives 0.27% (n = 290,000); AID 2563, 2010;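 active = fall in fluorescence gain of 50% or more versus controls, with final raw signal at or below 3038400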;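 note: plate controls were neutral control wells for no effect and wells lacking membranes for full effect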
GAA30 FXN cntr – GAA30 FXN promoter activators, confirmation, counter-screen for GAA850 frataxin promoter activator project, cell-based, luminescence, HEK293, lucGAA30, triplicate. shares compounds with FXN GAA850 act. HEK293 lucGAA30 FXN promoter luciferase, 24 h; DMSO = 0%, 5 µM ipriflavone = 100%. activation, % at 6 µM. AID 588350, 2011. actives 66% (n = 1,900);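 active = mean activation above the mean of solvent-only control wells plus 3 SD, cut at about 22% in these data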;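 note: counterscreen of GAA850 promoter hits where activity marks nonselective or luminescence artifacts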
GAA850 confirm – FXN GAA850 promoter activators in reporter cells, confirmation, cell-based, luminescence, HEK293 lucGAA850, triplicate | activation, % at 6 µM | actives 86% (n = 1,900) | HEK293 lucGAA850 FXN promoter luciferase reporter, 24 h; 100% = activation by SAHA | shares compounds with FXN GAA850 act;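 active = mean activation above a set limit taken from the primary screen, cut at about 8% in these data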;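 note: 0% = DMSO wells and 100% = 10 µM SAHA wells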
* marks the source's active call; other numbers are inactive results; i = inactive; · = no result shown. The list is not random: actives were taken first. Their share in the collection is about 1.2%.

SMILES	pCIP destab	FXN GAA850 act	Lipid droplet	proCasp3 act	proCasp7 act	Rce1 inhib	GAA30 FXN cntr	GAA850 confirm
CC(C)(C)N1C(=O)[C@H]2[C@@H](c3ccc(Br)cc3)N3C(=O)N(c4cccc(Cl)c4)C(=O)[C@@]3(Cc3ccccc3)[C@H]2C1=O	·	12*	·	1	1	i	16	14*
Cc1cc(SCC(=O)c2cccc([N+](=O)[O-])c2)nc(=O)[nH]1	-10	4	1	-1	-16	i	·	·
CCC(=O)c1ccc(OCc2ccccc2)c(OC)c1	0	7.8*	2	-3	-3	i	101*	38*
O=C(NC(=S)NCC1COc2ccccc2O1)c1ccccc1 (centres undefined)	-3	-2	-4	6	-14	i	·	·
CCc1ccc(NC(=O)c2cc(S(=O)(=O)N3CCCC3)c[nH]2)cc1	-6	-1	0	-5	-4	i	·	·
COc1ccc(/C=C2\SC(=N)N(c3ccc(F)cc3)C2=O)cc1OC	-4	8.3*	7	-6	-8	i	18	15*
O=C(COC(=O)c1ccc(F)cc1F)Nc1ccc2c(c1)OCO2	·	2	·	·	·	·	·	·
COc1ccc(-c2nn3c(C4CCCCC4)nnc3s2)cc1OC	-22	13*	·	-16	-22	i	13	9.7*
O=C(CCC(=O)N1CCSc2ccccc21)NC1CCCCC1	-8	8.0*	-6	1	2	i	14	5
COc1cc(C(=O)OCn2nnc3ccccc3c2=O)cc(OC)c1OC	5	2	8	1	1	i	·	·
COc1cccc(-c2cnc(C(O)c3ccc(Cl)cc3C)[nH]2)c1 (centres undefined)	·	1	·	·	·	·	·	·
CC(C)c1cc(C(=O)Nc2cc(Br)ccc2O)no1	-11	9.9*	-4	2	-3	i	97*	33*
Cn1c(CS(=O)Cc2c(Cl)cccc2Cl)nnc1SCc1c(Cl)cccc1Cl (centres undefined)	-2	10*	-5	-3	-1	i	25*	9.3*
O=[N+]([O-])c1ccc(-c2cnc(SCc3ccccc3Cl)[nH]2)cc1	-16	7	·	5	-1	i	·	·
CC(=O)Cn1nnc2sc3c(c2c1=O)CCC(C(C)(C)C)C3 (centres undefined)	8	8.2*	5	6	-1	i	119*	45*
C(=C\c1nc(-c2cccnc2)no1)/c1ccccc1	-2	8.7*	4	0	4	i	124*	43*
CCOC(=O)/C(=N\Nc1ccc(Cl)cc1)c1csc(Nc2ccccc2)n1	-10	8.0*	29	-12	-18	i	34*	24*
O=C(O)c1ccc(/C=N/Nc2nc3ccccc3[nH]2)cc1	10	0	-5	-3	6	i	·	·
COC(=O)C1=C(C)NC(=O)NC1c1ccc(OC)c(OC)c1 (centres undefined)	·	1	·	·	·	·	·	·
COCCn1c(C)cc(C(=O)Cn2nc(C(=O)O)c3ccccc3c2=O)c1C	9	9.4*	2	-3	4	i	98*	35*
C=CCNCCCCOc1ccc(OCc2ccccc2)cc1	-5	9.1*	27	-1	-8	i	102*	49*
Cc1cccc(NC(=O)CSCC(=O)Nc2cc(C(F)(F)F)ccc2N2CCOCC2)c1	·	14*	·	·	·	·	-1	9.4*
N#C/C(=C\c1ccncc1)c1nc2ccccc2[nH]1	3	8.8*	-3	·	·	i	33*	9.3*
Cc1ccc(N(O)C(=O)NCCCCNC(=O)N(O)c2ccc(C)cc2)cc1	7	7.7*	-1	-3	6	i	59*	21*
CC1(C)SC2C(C(=O)O)N=C(Cc3ccccc3)N2C1C(=O)O (centres undefined)	·	1	·	·	·	·	·	·
SMILES	pCIP destab	FXN GAA850 act	Lipid droplet	proCasp3 act	proCasp7 act	Rce1 inhib	GAA30 FXN cntr	GAA850 confirm
CC1(C)CC(=O)c2ccc(OCc3ccc([N+](=O)[O-])cc3)cc2O1	2	8.4*	-5	6	-1	i	136*	50*
O=C(CN1CCN(S(=O)(=O)c2ccc3c(c2)OCCCO3)CC1)N1CCc2ccccc21	·	0	·	·	·	·	·	·
CCOC(=O)C1(C)CCN1C(=O)c1cccc(C(F)(F)F)c1 (centres undefined)	·	-1	·	·	·	·	·	·
CN(C)CCNC(=O)c1ccc2nc([C@@H]3O[C@H](CO)[C@H](O)[C@H](O)[C@H]3O)[nH]c2c1	·	0	·	·	·	·	·	·
COc1cc(OC)cc(OC(=O)C2CCN(C(=O)c3ccc(F)cc3)CC2)c1	·	-1	·	5	-2	i	·	·
Cc1ccc(C2CC(c3ccccc3)=NN2c2ccc(S(N)(=O)=O)cc2)cc1 (centres undefined)	·	1	·	·	·	·	·	·
COc1ccc(NC(=O)C2(C)CCN2Cc2cccc(OC)c2F)cc1OC (centres undefined)	·	1	·	·	·	·	·	·
O=C(CN1C(=O)c2cccnc2Oc2ccc(Cl)cc21)Nc1ccccc1F	-11	1	-21	0	-9	i	·	·
N#Cc1c(N)c(C#N)c(-c2ccc3c(c2)OCO3)c2c1CCCC2	-10	-2	·	5	2	i	·	·
CN(C(=O)c1cccc(COc2ccc(Cl)cc2Cl)c1)c1ccccc1	-3	8.3*	-23	4	7	i	102*	39*
CC(C)c1ccc(NC(=O)N2CCc3ccccc3C2)cc1	-14	9.0*	-30	3	3	·	113*	32*
Cc1cc(C)nc(NC(=O)c2c(F)c(F)c(F)c(C(=O)Nc3cc(C)cc(C)n3)c2F)c1	·	-2	·	2	4	i	·	·
CCc1nc2c(OCc3ccc(C#N)cc3)cccn2c1N(C)C(=O)c1cccs1	·	-1	·	·	·	·	·	·
